From ChEMBL document CHEMBL2380310, “Discovery of 7-oxopyrazolo[1,5-a]pyrimidine-6-carboxamides as potent and selective CB(2) cannabinoid receptor inverse agonists” (J Med Chem, 2013)

Legend:
[1] = target: Cannabinoid receptor 1 (Rattus norvegicus) (UniProt P20272); test: Displacement of [3H]CP-55940 from Sprague-Dawley rat brain CB1 receptor at > 10 uM after 90 mins by scintillation counting analysis
Procedure, shortened: (§1)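 Competition with [³H]CP-55,940 (1.0 nM stated in rat CB₁ section; 0.5 nM in general protocol) against 1 nM–10 μM compound, 90 min at 30 °C. GF/C filtration, scintillation counting. Ki via Cheng-Prusoff; mean SEM, n = 4.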

Cannabinoid receptor 2 [2] = target: T1, Cannabinoid receptor 2 (Homo sapiens, UniProt P34972); test: Inverse agonist activity at human CB2 receptor expressed in CHO cell membrane assessed as increase in forskolin-stimulated cAMP production at 10 uM by scintillation counting analysis relative to WIN55212-2
Procedure, shortened: (§2)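 Whole hCB₂ CHO cells (1 × 10⁶/assay) in HEPES-buffered saline with glucose, pH 7.4, preincubated 10 min at 37 °C with 0.5 mM Ro 20-1724. Compound at 1 or 10 μM with 1 μM forskolin. Stopped with cold 6% TCA, ether-extracted; cAMP measured by [³H]cAMP competition binding with adrenal binding protein. Expressed as % increase versus WIN 55,212-2 (set −100%); n = 4.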

Cannabinoid receptor 2 [3] = target: T1, Cannabinoid receptor 2; test: Inverse agonist activity at human CB2 receptor expressed in CHO cell membrane assessed as increase in forskolin-stimulated cAMP production at 1 uM by scintillation counting analysis relative to WIN55212-2; procedure, shortened: as §2
Cannabinoid receptor 1 [4] = target: T2, Cannabinoid receptor 1 (Homo sapiens, UniProt P21554); test: Displacement of [3H]CP-55940 from human CB1 receptor expressed in CHO cell membrane at > 10 uM after 90 mins by scintillation counting analysis; format: cell membranes
Procedure, shortened: (§3)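 Membranes from CHO cells stably expressing human CB₁ (G418-maintained), suspended in 50 mM Tris-HCl, 0.5% BSA, 5 mM MgCl₂, 2.5 mM EDTA, pH 7.4. Displacement of 0.5 nM [³H]CP-55,940 by 1 nM–10 μM compound, 90 min, 30 °C. Filtration on GF/C, scintillation counting. Cheng-Prusoff Ki, LIGAND fitting; mean SEM, n = 4.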

Homo sapiens = species on record: Homo sapiens; test: Selectivity index, ratio of Ki for human CB1 receptor to Ki for human CB2 receptor
Cannabinoid receptor 1 [5] = target: T2, Cannabinoid receptor 1; test: Displacement of [3H]CP-55940 from human CB1 receptor expressed in CHO cell membrane after 90 mins by scintillation counting analysis; format: cell membranes; procedure, shortened: as §3
Cannabinoid receptor 2 [6] = target: T1, Cannabinoid receptor 2; test: Displacement of [3H]CP-55940 from human CB2 receptor expressed in CHO cell membrane after 60 mins by scintillation counting analysis; format: cell membranes
Procedure, shortened: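 Human CB₂-expressing CHO cell membranes in 50 mM Tris-HCl, 0.5% BSA, 5 mM MgCl₂, 1 mM EDTA, pH 7.4. Binding of 0.5 nM [³H]CP-55,940 competed with 1 nM–10 μM compound for 60 min at 30 °C, then GF/C filtration and scintillation counting. Ki by Cheng-Prusoff from IC50; mean SEM of n = 4.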

Cannabinoid receptor 2 [7] = target: T3, Cannabinoid receptor 2 (Rattus norvegicus, UniProt Q9QZN9); test: Displacement of [3H]CP-55940 from Sprague-Dawley rat spleen CB2 receptor after 60 mins by scintillation counting analysis
T3 sequence (Q9QZN9 whole entry): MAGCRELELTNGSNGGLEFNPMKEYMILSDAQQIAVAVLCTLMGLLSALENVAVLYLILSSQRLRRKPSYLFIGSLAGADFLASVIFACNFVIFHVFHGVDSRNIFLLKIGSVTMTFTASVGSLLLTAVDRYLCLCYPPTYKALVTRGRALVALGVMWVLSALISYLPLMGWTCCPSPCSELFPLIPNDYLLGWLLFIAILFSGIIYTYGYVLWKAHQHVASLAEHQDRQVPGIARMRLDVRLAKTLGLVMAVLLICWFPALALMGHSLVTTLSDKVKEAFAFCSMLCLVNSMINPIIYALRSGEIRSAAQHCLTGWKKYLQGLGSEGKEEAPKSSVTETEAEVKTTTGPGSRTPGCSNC
Procedure, shortened: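 Competed against 0.5 nM [³H]CP-55,940 using 1 nM–10 μM compound for 60 min at 30 °C. Bound ligand collected on GF/C filters and counted. Ki from IC50 by Cheng-Prusoff; mean SEM of n = 4.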

Cannabinoid receptor 1 [8] = target: Cannabinoid receptor 1 (Rattus norvegicus, UniProt P20272); test: Displacement of [3H]CP-55940 from Sprague-Dawley rat brain CB1 receptor after 90 mins by scintillation counting analysis; procedure, shortened: as §1
Chain of Cannabinoid receptor 1 (Rattus norvegicus, UniProt P20272) (P20272 whole entry): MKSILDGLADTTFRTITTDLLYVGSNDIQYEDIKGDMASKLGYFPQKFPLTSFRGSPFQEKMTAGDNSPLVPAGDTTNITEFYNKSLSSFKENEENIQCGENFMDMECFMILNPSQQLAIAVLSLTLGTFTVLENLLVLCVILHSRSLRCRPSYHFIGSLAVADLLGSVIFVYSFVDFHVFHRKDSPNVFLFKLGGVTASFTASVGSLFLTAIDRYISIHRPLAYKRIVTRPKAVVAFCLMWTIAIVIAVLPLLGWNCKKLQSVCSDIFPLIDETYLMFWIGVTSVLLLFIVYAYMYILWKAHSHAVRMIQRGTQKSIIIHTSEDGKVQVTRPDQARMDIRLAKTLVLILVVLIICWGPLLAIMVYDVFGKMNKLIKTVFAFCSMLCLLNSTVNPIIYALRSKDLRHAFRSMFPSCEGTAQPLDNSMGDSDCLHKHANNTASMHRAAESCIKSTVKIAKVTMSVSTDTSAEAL

T1 sequence (P34972 whole entry): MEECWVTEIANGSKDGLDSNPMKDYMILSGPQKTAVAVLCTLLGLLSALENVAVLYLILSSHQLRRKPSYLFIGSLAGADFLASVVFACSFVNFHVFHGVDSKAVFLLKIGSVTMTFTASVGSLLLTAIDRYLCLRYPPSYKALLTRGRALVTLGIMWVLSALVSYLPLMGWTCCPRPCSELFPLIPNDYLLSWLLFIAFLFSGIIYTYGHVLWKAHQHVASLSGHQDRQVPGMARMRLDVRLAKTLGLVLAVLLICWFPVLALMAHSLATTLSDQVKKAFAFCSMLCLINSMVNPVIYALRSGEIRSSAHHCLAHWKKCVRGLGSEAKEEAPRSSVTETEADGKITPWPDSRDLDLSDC
Chain of Cannabinoid receptor 1 (Rattus norvegicus) (P20272 whole entry): as the sequence (P20272 whole entry) above
T2 sequence (P21554 whole entry): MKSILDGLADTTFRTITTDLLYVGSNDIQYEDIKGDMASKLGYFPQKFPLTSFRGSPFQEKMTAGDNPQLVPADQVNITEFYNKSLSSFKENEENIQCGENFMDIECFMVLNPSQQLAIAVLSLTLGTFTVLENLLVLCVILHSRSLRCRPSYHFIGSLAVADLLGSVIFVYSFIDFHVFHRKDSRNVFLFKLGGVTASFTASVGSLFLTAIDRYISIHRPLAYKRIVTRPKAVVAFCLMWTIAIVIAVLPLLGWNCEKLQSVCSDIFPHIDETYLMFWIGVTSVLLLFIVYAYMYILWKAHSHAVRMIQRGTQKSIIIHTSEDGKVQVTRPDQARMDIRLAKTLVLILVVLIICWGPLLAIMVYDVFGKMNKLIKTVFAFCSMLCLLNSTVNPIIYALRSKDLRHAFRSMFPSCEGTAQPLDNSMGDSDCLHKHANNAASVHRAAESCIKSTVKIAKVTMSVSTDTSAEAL

SMILES	Activity [1]	Activity (Cannabinoid receptor 2 [2])	Activity (Cannabinoid receptor 2 [3])	Activity (Cannabinoid receptor 1 [4])	Ratio Ki (Homo sapiens)	Ki (Cannabinoid receptor 1 [5])	Ki (Cannabinoid receptor 2 [6])	Ki (Cannabinoid receptor 2 [7])	Ki (Cannabinoid receptor 1 [8])
CCCCCn1cc(C(=O)NC2CCCCCC2)c(=O)n2nc(-c3ccc(Cl)cc3Cl)cc12	49%	77%	61%	39%	> 270	> 10000 nM	37 nM	40 nM	> 10000 nM
CCCCCn1cc(C(=O)NC2CCCCC2)c(=O)n2nc(-c3ccc(C)cc3)cc12	25%	93%	63%	20%	> 175	> 10000 nM	57 nM	62 nM	> 10000 nM
CCCCCn1cc(C(=O)NC23CC4CC(CC(C4)C2)C3)c(=O)n2nc(C)cc12	–	75%	56%	–	88	1120 nM	12.7 nM	15.3 nM	1460 nM
CCCCCn1cc(C(=O)NC2CCCCC2)c(=O)n2nc(CC)cc12	–	146%	121%	–	40	420 nM	10.4 nM	11.5 nM	480 nM
CCCCCn1cc(C(=O)NC2CCCCCC2)c(=O)n2nc(C)cc12	–	63%	44%	–	51	527 nM	10.3 nM	12.4 nM	642 nM
CCCCCn1cc(C(=O)NC2CCCCC2)c(=O)n2nc(C(C)(C)C)cc12	–	115%	85%	–	55	675 nM	12.3 nM	14.2 nM	720 nM
CCCCCn1cc(C(=O)NC23CC4CC(CC(C4)C2)C3)c(=O)n2nc(C)c(Br)c12	1%	48%	32%	1%	> 45	> 10000 nM	220 nM	272 nM	> 10000 nM
CCCCCn1cc(C(=O)NC2CCCCCC2)c(=O)n2nc(-c3ccc(C)cc3)cc12	49%	107%	81%	39%	> 970	> 10000 nM	10.3 nM	13.2 nM	> 10000 nM
CCCCCn1cc(C(=O)NC23CC4CC(CC(C4)C2)C3)c(=O)n2nc(C)c(-c3ccc(OC)cc3)c12	5%	60%	36%	4%	> 28	> 10000 nM	350 nM	434 nM	> 10000 nM
CCCCCn1cc(C(=O)NC23CC4CC(CC(C4)C2)C3)c(=O)n2nc(-c3c(Cl)cccc3Cl)cc12	18%	62%	38%	21%	> 102	> 10000 nM	98 nM	110 nM	> 10000 nM
CCCCCn1cc(C(=O)NC23CC4CC(CC(C4)C2)C3)c(=O)n2nc(-c3cccs3)cc12	22%	102%	89%	26%	> 1600	> 10000 nM	6.24 nM	7.52 nM	> 10000 nM
CCCCCn1cc(C(=O)NC2CCCCC2)c(=O)n2nc(-c3ccccc3)cc12	–	123%	92%	–	17	702 nM	42 nM	50 nM	750 nM
CCCCCn1cc(C(=O)NC2CCCCC2)c(=O)n2nc(-c3ccc(Cl)cc3Cl)cc12	47%	65%	45%	38%	> 192	> 10000 nM	52 nM	60 nM	> 10000 nM
CCCCCn1cc(C(=O)NC2CCCCC2)c(=O)n2nc(-c3ccccc3C)cc12	30%	94%	73%	16%	> 250	> 10000 nM	40 nM	48 nM	> 10000 nM
CCCCCn1cc(C(=O)NC23CC4CC(CC(C4)C2)C3)c(=O)n2nc(-c3ccccc3Cl)cc12	48%	136%	114%	41%	> 1610	> 10000 nM	6.21 nM	6.32 nM	> 10000 nM
CCCCCn1cc(C(=O)NC2CCC(C)CC2)c(=O)n2nc(C)cc12 (configuration not stated)	–	67%	48%	–	23	2430 nM	106 nM	120 nM	2600 nM
CCCCCn1cc(C(=O)NC2CCCCC2)c(=O)n2nc(-c3ccccc3Cl)cc12	40%	55%	37%	34%	> 212	> 10000 nM	47 nM	52 nM	> 10000 nM
CCCCCn1cc(C(=O)NC23CC4CC(CC(C4)C2)C3)c(=O)n2nc(-c3ccccc3C)cc12	30%	184%	155%	22%	> 3500	> 10000 nM	2.86 nM	3.21 nM	> 10000 nM
CCCCCn1cc(C(=O)NC2CCCCCC2)c(=O)n2nc(-c3ccccc3)cc12	–	134%	103%	–	27	825 nM	31 nM	35 nM	900 nM
CCCCCn1cc(C(=O)NC23CC4CC(CC(C4)C2)C3)c(=O)n2nc(-c3ccc(Cl)cc3)cc12	10%	183%	144%	13%	> 2580	> 10000 nM	3.88 nM	4.21 nM	> 10000 nM
CCCCCn1cc(C(=O)NC2CCCCCC2)c(=O)n2nc(-c3ccccc3C)cc12	45%	125%	107%	34%	> 1120	> 10000 nM	8.93 nM	9.53 nM	> 10000 nM
CCCCCn1cc(C(=O)NC2CCCCC2)c(=O)n2nc(C)cc12	–	54%	42%	–	58	1280 nM	22 nM	26 nM	1580 nM
CCCCCn1cc(C(=O)NC23CC4CC(CC(C4)C2)C3)c(=O)n2nc(-c3ccc(C)s3)cc12	33%	68%	38%	31%	> 862	> 10000 nM	11.6 nM	12.2 nM	> 10000 nM
CCCCCn1cc(C(=O)NC23CC4CC(CC(C4)C2)C3)c(=O)n2nc(C(C)(C)C)cc12	–	189%	114%	–	124	612 nM	4.95 nM	5.54 nM	675 nM
CCCCCn1cc(C(=O)NC2CCCCCC2)c(=O)n2nc(CC)cc12	–	159%	137%	–	38	200 nM	5.22 nM	5.63 nM	220 nM
CCCCCn1cc(C(=O)NCc2ccccc2)c(=O)n2nc(C)cc12	–	52%	38%	–	9.2	3290 nM	358 nM	428 nM	3690 nM
